# Data published in ChEMBL document CHEMBL1649585, “Role of the Mycobacterium tuberculosis P55 efflux pump in intrinsic drug resistance, oxidative stress responses, and growth” (2009).
# Calls of active or inactive are those of the source. The calls are words filed in the database; no cut-off is given here. Where a SMILES comes first, the peptide text is derived from it. Bridges are numbered along the chain shown (N, C = ends). [ ]: non-standard residue; d: D form. The star is where a group is joined. Ileψ(thiazoline)Cys = CC[C@H](C)[C@H](N)C1=N[C@H](C(=O)*)CS1; dOrn = NCCC[C@@H](N)C(=O)O
# Assays:
# [1] = test system: Mycobacterium tuberculosis; experiment: Antimicrobial activity against Mycobacterium bovis BCG by resazurine microtiter assay; format: functional; conditions: variant bovis BCG, Urine
# Outline: (§1)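 Resazurin microdilution in liquid medium: serial twofold compound dilutions, plates incubated 8 days at 37°C, then 2 more days after adding resazurin. MIC read from the indicator. Run in triplicate and repeated at least three times.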
# [2] = test system: Mycobacterium tuberculosis; experiment: Decrease in intracellular redox potential in wild-type Mycobacterium bovis BCG assessed as decreased accumulation of formazan at 256 mg/liter after 1 hr by MTT assay; format: functional, variant bovis BCG; set-up: scale not given: the % may be the effect or the level left
# Outline: (§2)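 MTT reduction as an index of intracellular redox potential: cultures at OD600 0.2 treated with drug or solvent for 1 h at 37°C in quadruplicate wells, MTT (2 mg/ml stock) added, 3 h further incubation. Formazan solubilised with 10% SDS, 30 min shaking, absorbance at 600 nm. Repeated at least three independent times.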
# [3] = test system: Mycobacterium tuberculosis; experiment: Antimicrobial activity against Mycobacterium bovis BCG by twofold dilution method; format: functional; conditions: variant bovis BCG
# Outline: (§3)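 Agar MIC: log-phase cultures diluted to 10^5 cells/ml, 10 µl spotted onto Middlebrook 7H10 plates with serial twofold antibiotic dilutions. Visible growth scored after 21 days at 37°C. Triplicate, repeated at least three times.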
# [4] = test system: Mycobacterium tuberculosis; experiment: Ratio of MIC for wild type Mycobacterium bovis BCG to MIC for Mycobacterium bovis BCG KOP55 harboring inactivated p55 gene; format: functional, variant bovis BCG
# [5] = test system: Mycobacterium tuberculosis; experiment: Antimicrobial activity against Mycobacterium bovis BCG by resazurine microtiter assay in presence of 1 mg/liter CCCP; format: functional; conditions: variant bovis BCG, Urine
# Outline: (§4)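 Resazurin microdilution MIC (serial twofold dilutions, 8 days at 37°C plus 2 days after resazurin) run with a fixed subinhibitory level of efflux pump inhibitor (valinomycin, reserpine or CCCP) present throughout. Triplicate, repeated at least three times.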
# [6] = test system: Mycobacterium tuberculosis; experiment: Antimicrobial activity against Mycobacterium bovis BCG harboring pPAZ23 carrying p27-p55 operon by resazurine microtiter assay; format: functional; conditions: variant bovis BCG, Urine; outline: as §1
# [7] = test system: Mycobacterium tuberculosis; experiment: Ratio of MIC for Mycobacterium bovis BCG harboring pPAZ23 carrying p27-p55 operon to MIC for wild-type Mycobacterium bovis BCG; format: functional, variant bovis BCG
# [8] = test system: Mycobacterium tuberculosis; experiment: Ratio of MIC for wild type Mycobacterium bovis BCG to MIC for wild type Mycobacterium bovis BCG in presence of 1 mg/liter CCCP; format: functional, variant bovis BCG
# [9] = test system: Mycobacterium tuberculosis; experiment: Antimicrobial activity against Mycobacterium bovis BCG by resazurine microtiter assay in presence of 0.1 mg/liter valinomycin; format: functional; conditions: variant bovis BCG, Urine; outline: as §4
# [10] = test system: Mycobacterium tuberculosis; experiment: Antimicrobial activity against Mycobacterium bovis BCG by resazurine microtiter assay in presence of 0.5 mg/liter reserpine; format: functional; conditions: variant bovis BCG, Urine; outline: as §4
# [11] = test system: Mycobacterium tuberculosis; experiment: Increase in intracellular redox potential in wild-type Mycobacterium bovis BCG assessed as increased accumulation of formazan at 5 mg/liter after 1 hr by MTT assay; format: functional, variant bovis BCG; outline: as §2
# [12] = test system: Mycobacterium tuberculosis; experiment: Antimicrobial activity against Mycobacterium bovis BCG harboring pPAZ23 carrying p27-p55 operon by twofold dilution method; format: functional; conditions: variant bovis BCG; outline: as §3
# [13] = test system: Mycobacterium tuberculosis; experiment: Effect on intracellular redox potential in wild-type Mycobacterium bovis BCG assessed as accumulation of formazan at 5 mg/liter after 1 hr by MTT assay; format: functional, organism-based; conditions: variant bovis BCG; outline: as §2
structure (smiles),measurement,setting,value
CC(C)[C@@H]1NC(=O)[C@H](C)OC(=O)[C@@H](C(C)C)NC(=O)[C@@H](C(C)C)OC(=O)[C@H](C(C)C)NC(=O)[C@H](C)OC(=O)[C@@H](C(C)C)NC(=O)[C@@H](C(C)C)OC(=O)[C@H](C(C)C)NC(=O)[C@H](C)OC(=O)[C@@H](C(C)C)NC(=O)[C@@H](C(C)C)OC1=O [VALINOMYCIN],MIC,[1],0.4 µg/mL
CN(C)C(=O)/N=N/C(=O)N(C)C [DIAMIDE],Activity,[2],25%
COC(=O)[C@H]1[C@H]2C[C@@H]3c4[nH]c5cc(OC)ccc5c4CCN3C[C@H]2C[C@@H](OC(=O)c2cc(OC)c(OC)c(OC)c2)[C@@H]1OC [RESERPINE],MIC,[1],2 µg/mL
CN(C)CCCN1c2ccccc2Sc2ccc(Cl)cc21 [CHLORPROMAZINE],MIC,[3],4 µg/mL
CN[C@H](CC(C)C)C(=O)N[C@H]1C(=O)N[C@@H](CC(N)=O)C(=O)N[C@H]2C(=O)N[C@H]3C(=O)N[C@H](C(=O)N[C@H](C(=O)O)c4cc(O)cc(O)c4-c4cc3ccc4O)[C@H](O)c3ccc(c(Cl)c3)Oc3cc2cc(c3O[C@@H]2O[C@H](CO)[C@@H](O)[C@H](O)[C@H]2O[C@H]2C[C@](C)(N)[C@H](O)[C@H](C)O2)Oc2ccc(cc2Cl)[C@H]1O [VANCOMYCIN],Ratio,[4],16
same,MIC,[1],4 µg/mL
same,MIC,[5],4 µg/mL
same,MIC,[6],8 µg/mL
same,Ratio,[7],2
O=[N+]([O-])c1cn2c(n1)OC[C@@H](OCc1ccc(OC(F)(F)F)cc1)C2 [PRETOMANID],MIC,[1],0.25 µg/mL
N#CC(C#N)=NNc1cccc(Cl)c1 [CARBONYL CYANIDE M-CHLOROPHENYLHYDRAZONE],MIC,[1],4 µg/mL
Oc1cc(Cl)ccc1Oc1ccc(Cl)cc1Cl [TRICLOSAN],MIC,[3],8 µg/mL
CO[C@@H]1[C@@H](OC(N)=O)[C@@H](O)[C@H](Oc2ccc3c(O)c(NC(=O)c4ccc(O)c(CC=C(C)C)c4)c(=O)oc3c2C)OC1(C)C [NOVOBIOCIN],Ratio,[8],4
same,MIC,[1],16 µg/mL
same,MIC,[5],4 µg/mL
same,MIC,[9],8 µg/mL
same,MIC,[10],8 µg/mL
CC[C@H](C)[C@H](N)C1=N[C@H](C(=O)N[C@@H](CC(C)C)C(=O)N[C@H](CCC(=O)O)C(=O)N[C@H](C(=O)N[C@H]2CCCCNC(=O)[C@H](CC(N)=O)NC(=O)[C@@H](CC(=O)O)NC(=O)[C@H](Cc3cnc[nH]3)NC(=O)[C@@H](Cc3ccccc3)NC(=O)[C@H]([C@@H](C)CC)NC(=O)[C@@H](CCCN)NC2=O)[C@@H](C)CC)CS1 [BACITRACIN] ({Ileψ(thiazoline)Cys}-L[dE]IK[dOrn]I[dF]H[dD]N; lactam 4-C),MIC,[1],> 256 µg/mL
same,MIC,[5],> 256 µg/mL
CC1=CC(=O)c2ccccc2C1=O [MENADIONE],fold change (FC),[11],3.5
CO[C@H]1/C=C/O[C@@]2(C)Oc3c(C)c(O)c4c(O)c(c(/C=N/N5CCN(C)CC5)c(O)c4c3C2=O)NC(=O)/C(C)=C\C=C\[C@H](C)[C@H](O)[C@@H](C)[C@@H](O)[C@@H](C)[C@H](OC(C)=O)[C@@H]1C [RIFAMPIN],Ratio,[8],4
same,MIC,[1],0.0032 µg/mL
same,MIC,[5],0.0008 µg/mL
same,MIC,[9],0.0016 µg/mL
same,MIC,[10],0.0016 µg/mL
same,MIC,[6],0.0032 µg/mL
CC[C@@H](CO)NCCN[C@@H](CC)CO [ETHAMBUTOL],MIC,[1],4 µg/mL
Clc1ccc(COC(Cn2ccnc2)c2ccc(Cl)cc2Cl)cc1 (centres undefined) [ECONAZOLE],Ratio,[4],4
same,MIC,[3],6.4 µg/mL
same,MIC,[12],12.8 µg/mL
same,Ratio,[7],2
CC(C)/N=c1\cc2n(-c3ccc(Cl)cc3)c3ccccc3nc-2cc1Nc1ccc(Cl)cc1 [CLOFAZIMINE],MIC,[3],0.1 µg/mL
same,MIC,[12],0.1 µg/mL
same,Activity,[13],inactive
